For assay [1], the species on record is Rattus norvegicus. Description: Tested for noncumulative contractile concentration -response curves for serotonin in the rat fundus. Format: functional. An outline of the steps:
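Isolated rat stomach fundus strips, four per fundus, in 10 mL modified Krebs. Noncumulative serotonin curves, about 2 min contact per concentration, washout every 15-20 min, maximal contraction read. Antagonist or buffer for 1 h, then curve repeated; one antagonist concentration per tissue. KB = [B]/(dose ratio - 1) from ED50 shift, reported as -log KB.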

For assay [2], the species on record is Rattus norvegicus. Description: Tested for cumulative contractile concentration -response curves for serotonin in the rat jugular vein.
Assay [3] concerns the target T1, Serotonin 1 (5-HT1) receptor (Rattus norvegicus, UniProt P28564+P30940+P19327+P28565). Description: Binding affinity towards 5-hydroxytryptamine 1 receptor in brain cortical membranes of rat. The assay is classed as cell membranes. An outline of the steps:
(§1)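 Rat 5HT1 site: cortical membranes from 150-200-g male Wistar rats, preincubated in buffer to remove endogenous 5HT; […] per sample in 1 mL Tris buffer. [3H]-5HT at 2.3-2.6 nM; nonspecific binding with 10^-5 M 5HT. IC50 = 50% inhibition of specific binding, from 10 concentrations spanning 10^-9 to 10^-4 M.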

The target in assay [4] is Serotonin 2 (5-HT2) receptor (Rattus norvegicus, UniProt P30994+P08909+P14842). Put plainly: Binding affinity towards 5-hydroxytryptamine 2 receptor in rat brain cortical membranes. The assay is classed as cell membranes. An outline of the steps:
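5HT2 site, [3H]spiperone binding to cortical membranes of 150-200-g male Wistar rats, preincubated to deplete endogenous 5HT; […] per 1 mL Tris buffer. Nonspecific binding defined with 10^-6 M lysergic acid diethylamide. IC50 taken as 50% inhibition of specific binding, 10 concentrations from 10^-9 to 10^-4 M.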

The target in assay [5] is T1, Serotonin 1 (5-HT1) receptor. Description: Tested for its binding affinity towards 5-hydroxytryptamine 1 receptor in rat. A digest of the protocol: as §1
The species entered for assay [6] is Rattus norvegicus. Put plainly: Tested for cumulative contractile concentration -response curves for serotonin in the rat jugular vein.

This is an account of results in ChEMBL document CHEMBL1123504, “2,3-Dialkyl(dimethylamino)indoles: interaction with 5HT1, 5HT2, and rat stomach fundal serotonin receptors” (J Med Chem, 1986).

SMILES strings stand for the structures.

By IC50 is commonly meant the concentration that inhibits the measured activity by half. Lower therefore signals higher potency. Consider `CCc1c(C)n(CC)c2ccc(N(C)C)cc12`, for which the “-Log KB” value in assay [1] stood at 7.01; in assay [2], 6.45. Besides, the IC50 in assay [3] and in assay [4] was over 1 µM in each case.

Consider `CCc1c(C)n(C)c2ccc(N(C)C)cc12`, for which the “-Log KB” value worked out at 7.32 in assay [1] and 6.51 in assay [2]. Also, the concentration for half-maximal inhibition (IC50) in assay [3] and in assay [4] was over 1 µM each time.

For the compound `CCc1c(C)n(C(=O)c2ccc(F)cc2)c2ccc(N(C)C)cc12`, the “-Log KB” value in assay [1] is listed as under 5. The concentration for half-maximal inhibition (IC50) in assay [4] and in assay [5] was over 1 µM throughout.

For `CCc1c(C)n(C(C)C)c2ccc(N(C)C)cc12`, the figures for the “-Log KB” value in assay [6] and in assay [1] were 7.28 and 7, respectively. Also, the IC50 in assay [3] and in assay [4] was over 1 µM throughout.

`CCc1c(C)[nH]c2ccc(N(C)C)cc12`: the “-Log KB” value in assay [1] amounted to 7.3; in assay [2], 4.93. The 50% inhibitory concentration (IC50) in assay [3] and in assay [4] was over 1 µM throughout.

Regarding `CCc1c(C)n(C)c2c(N(C)C)cccc12`, in assay [1], the “-Log KB” value was under 5.5. The IC50 in assay [3] and in assay [4] was over 1 µM throughout.

In the case of `CCc1c(C)[nH]c2ccc(N(C)C)c(Cl)c12`, in assay [1], the “-Log KB” value is recorded as 6.86. For the same compound, the 50% inhibitory concentration (IC50) in assay [3] and in assay [4] was over 1 µM each time.

Take `CCCn1c(C)c(CC)c2cc(N(C)C)ccc21`: the “-Log KB” value in assay [1] turned out to be 6.57. Further, the half-inhibitory concentration (IC50) in assay [3] and in assay [4] was over 1 µM in each case.

As for `CCc1c(C)n(C)c2ccc(NC(=O)Nc3cccc(C(F)(F)F)c3)cc12`, the “-Log KB” value in assay [1] worked out at 7.16; in assay [2], 5.18. The IC50 in assay [3] and in assay [4] was over 1 µM in each case.

As to `CCc1c(C)c2cc(N(C)C)ccc2n1C`, the figures for the “-Log KB” value in assay [6] and in assay [1] were 6.48 and 6.69, respectively. For the same compound, the IC50 in assay [3] and in assay [4] was over 1 µM throughout.

Consider `Cc1c(C)n(C)c2ccc(N(C)C)cc12`, for which the “-Log KB” value in assay [1] came to 6.71. Moreover, the IC50 in assay [3] and in assay [4] was over 1 µM each time.
